# Assay results taken from ChEMBL document CHEMBL4138211, “Regio- and stereoselective synthesis of dispirooxindole-pyrrolocarbazole hybrids via 1,3-dipolar cycloaddition reactions: Cytotoxic activity and SAR studies” (Eur J Med Chem, 2018).
# pIC50: −log10 of the molar value. The source made the active and inactive calls. The rule behind the calls is not given here.
# Key:
# MCF7 [1] = experiment: Induction of apoptosis in human MCF7 cells assessed as nuclear condensation by acridine orange/ethidium bromide staining-based fluorescence microscopic analysis; assay type: functional, cell-based
# Summary of the method: (§1)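 Treated cells collected and washed in PBS (pH 7.2). Stained with a 1:1 AO/EtBr mixture (each dye […] in water) and held 2 min. Washed twice in PBS and viewed by fluorescence microscopy at 400× with 480 nm excitation. Green intact-membrane cells distinguished from orange/red membrane-damaged cells.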
# A549 [2] = experiment: Induction of apoptosis in human A549 cells by acridine orange/ethidium bromide staining-based fluorescence microscopic analysis; assay type: functional, cell-based; summary of the method: as §1
# MCF7 [3] = experiment: Induction of apoptosis in human MCF7 cells assessed as nuclear fragmentation after 24 hrs by DAPI staining-based fluorescence microscopic analysis; assay type: functional, cell-based
# Summary of the method: (§2)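 Cells plated on glass coverslips and treated for 24 h, then fixed. Permeabilised with 0.2% Triton X-100 for 10 min at room temperature. DAPI applied for 3 min under a coverslip. Nuclei inspected by fluorescence microscopy for condensed chromatin and fragmentation, against untreated cells.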
# MCF7 [4] = experiment: Induction of apoptosis in human MCF7 cells assessed as formation of floating cells after 24 hrs by brightfield inverted light microscopic analysis; assay type: functional, cell-based
# MCF7 [5] = experiment: Induction of apoptosis in human MCF7 cells assessed as chromatin condensation after 24 hrs by DAPI staining-based fluorescence microscopic analysis; assay type: functional, cell-based; summary of the method: as §2
# MCF7 [6] = experiment: Antiproliferative activity against human MCF7 cells after 48 hrs by MTT assay; assay type: functional, cell-based; conditions: for pIC50: MCF7, 48 h
# Summary of the method: (§3)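 Cells grown 1×10⁴/well for 48 h to about 75% confluence. Medium then replaced with fresh medium containing serially diluted compounds, followed by a further 48 h. MTT added for 4 h at 37 °C and formazan dissolved in DMSO for 10 min. OD read at 620 nm. IC50 taken from the viability–concentration survival curve. Three independent experiments, each in triplicate.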
# A549 [7] = experiment: Induction of apoptosis in human A549 cells assessed as cell shrinkage after 24 hrs by brightfield inverted light microscopic analysis; assay type: functional, cell-based
# A549 [8] = experiment: Induction of apoptosis in human A549 cells assessed as membrane blebbing after 24 hrs by brightfield inverted light microscopic analysis; assay type: functional, cell-based
# MCF7 [9] = experiment: Induction of apoptosis in human MCF7 cells assessed as membrane blebbing after 24 hrs by brightfield inverted light microscopic analysis; assay type: functional, cell-based
# A549 [10] = experiment: Induction of apoptosis in human A549 cells assessed as nuclear fragmentation after 24 hrs by DAPI staining-based fluorescence microscopic analysis; assay type: functional, cell-based; summary of the method: as §2
# MCF7 [11] = experiment: Induction of apoptosis in human MCF7 cells assessed as cell shrinkage after 24 hrs by brightfield inverted light microscopic analysis; assay type: functional, cell-based
# MCF7 [12] = experiment: Induction of apoptosis in human MCF7 cells assessed as damaged cell membranes by acridine orange/ethidium bromide staining-based fluorescence microscopic analysis; assay type: functional; summary of the method: as §1
# A549 [13] = experiment: Induction of apoptosis in human A549 cells assessed as formation of floating cells after 24 hrs by brightfield inverted light microscopic analysis; assay type: functional, cell-based
# MCF7 [14] = experiment: Induction of apoptosis in human MCF7 cells by acridine orange/ethidium bromide staining-based fluorescence microscopic analysis; assay type: functional, cell-based; summary of the method: as §1
# A549 [15] = experiment: Antiproliferative activity against human A549 cells after 48 hrs by MTT assay; assay type: functional, cell-based; conditions: for pIC50: A549, 48 h; summary of the method: as §3
SMILES,pIC50 (MCF7 [6]),pIC50 (A549 [15]),Activity (MCF7 [1]),Activity (A549 [2]),Activity (MCF7 [3]),Activity (MCF7 [4]),Activity (MCF7 [5]),Activity (MCF7 [6]),Activity (A549 [7]),Activity (A549 [8]),Activity (MCF7 [9]),Activity (A549 [10]),Activity (MCF7 [11]),Activity (MCF7 [12]),Activity (A549 [13]),Activity (MCF7 [14]),Activity (A549 [15])
COc1ccc([C@H]2[C@@H](c3ccccc3)N[C@@]3(C(=O)Nc4ccccc43)[C@]23CCc2c([nH]c4ccc(C)cc24)C3=O)cc1,4.74,4.70,inactive,inactive,Active,inactive,Active,Dose-dependent effect,inactive,inactive,inactive,inactive,inactive,inactive,inactive,inactive,Dose-dependent effect
O=C1Nc2ccccc2[C@]12N[C@H](c1ccccc1)[C@H](c1ccccc1)[C@@]21CCc2c([nH]c3ccc(Cl)cc23)C1=O,4.74,4.82,inactive,inactive,Active,inactive,Active,Dose-dependent effect,inactive,inactive,inactive,inactive,inactive,inactive,inactive,inactive,Dose-dependent effect
COc1ccc([C@H]2[C@@H](c3ccccc3)N[C@@]3(C(=O)Nc4ccccc43)[C@]23CCc2c([nH]c4ccc(Cl)cc24)C3=O)cc1,4.72,4.74,inactive,inactive,Active,inactive,Active,Dose-dependent effect,inactive,inactive,inactive,inactive,inactive,inactive,inactive,inactive,Dose-dependent effect
Cc1ccc2[nH]c3c(c2c1)CC[C@]1(C3=O)[C@@H](c2ccccc2)[C@@H](c2ccccc2)N[C@@]12C(=O)Nc1ccccc12,4.72,4.74,inactive,inactive,Active,inactive,Active,Dose-dependent effect,inactive,inactive,inactive,inactive,inactive,inactive,inactive,inactive,Dose-dependent effect

# Compounds with a higher pIC50 (MCF7 [6]), results first:
pIC50 (MCF7 [6]),pIC50 (A549 [15]),SMILES,Activity (MCF7 [1]),Activity (A549 [2]),Activity (MCF7 [3]),Activity (MCF7 [4]),Activity (MCF7 [5]),Activity (MCF7 [6]),Activity (A549 [7]),Activity (A549 [8]),Activity (MCF7 [9]),Activity (A549 [10]),Activity (MCF7 [11]),Activity (MCF7 [12]),Activity (A549 [13]),Activity (MCF7 [14]),Activity (A549 [15])
4.77,4.68,COc1ccc([C@H]2[C@@H](c3ccccc3)N[C@@]3(C(=O)Nc4ccccc43)[C@]23CCc2c([nH]c4ccccc24)C3=O)cc1,,,,,,Dose-dependent effect,,,,,,,,,Dose-dependent effect
4.85,4.82,Cc1ccc2[nH]c3c(c2c1)CC[C@]1(C3=O)[C@@H](c2cccs2)[C@@H](c2ccccc2)N[C@@]12C(=O)Nc1ccccc12,Active,Active,Active,Dose-dependent effect,,Dose-dependent effect,Dose-dependent effect,Dose-dependent effect,Dose-dependent effect,Active,Dose-dependent effect,Active,Dose-dependent effect,Active,Dose-dependent effect
4.82,4.77,O=C1Nc2ccccc2[C@]12N[C@H](c1ccccc1)[C@H](c1ccccc1)[C@@]21CCc2c([nH]c3ccccc23)C1=O,inactive,inactive,Active,inactive,,Dose-dependent effect,inactive,inactive,inactive,inactive,inactive,inactive,inactive,inactive,Dose-dependent effect
4.82,4.80,O=C1Nc2ccccc2[C@]12N[C@H](c1ccccc1)[C@H](c1cccs1)[C@@]21CCc2c([nH]c3ccccc23)C1=O,inactive,Active,Active,inactive,,Dose-dependent effect,inactive,inactive,inactive,inactive,inactive,inactive,inactive,inactive,Dose-dependent effect
